Reference: article PMC3212727 (The Journal of Experimental Medicine, 2006)

Columns and labels:
[1] = tested on: TAP1-GFP in MelJuSo cells; assay: TAP mobility assay; type: cell-based, human; details: FRAP; for initial increase in intracellular peptides: measured 1 h after irradiation, Fig. 2A and unpublished data
In short: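 FRAP was run at 37°C on MelJuSo cells stably expressing TAP1-GFP, imaged 1 h after 4 Gy γ-irradiation. Some cells were pretreated with 10 μM lactacystin for 30 min, ATP-depleted with 0.05% NaAz plus […] 2-deoxyglucose for 30 min, or given cycloheximide. An ER spot was bleached at full laser power and recovery followed with an attenuated beam. Diffusion coefficient came from bleach-corrected recovery half-times: ≥3 experiments, mean ± SD.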

mTOR pathway [2] = assay: GFP expression of irradiated MelJuSo cells by flow cytometry; type: cell-based, human; details: 20 nM rapamycin
In short: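 MelJuSo cells stably transfected with EGFP in pcDNA3 (CMV promoter) received 0 or 25 Gy γ-irradiation (137Cs, 0.75 Gy/min), with or without 20 nM rapamycin. GFP fluorescence was read by flow cytometry at 0, 4 or 24 h after irradiation. n = 6, mean ± SD.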

mTOR pathway [3] = assay: Surface MHC class I expression of MelJuSo cells; type: cell-based, human; details: 25 Gy, 20 nM rapamycin, W6/32 flow cytometry, n = 4
In short: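 Human melanoma MelJuSo cells received 0–25 Gy γ-irradiation (137Cs, 0.75 Gy/min). They were cultured for the stated times with or without 20 nM rapamycin, stained for surface MHC class I with W6/32 and analysed by flow cytometry, with a background control lacking primary antibody. Mean fluorescence intensity was expressed relative to nonirradiated control cells.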

mTOR pathway [4] = assay: Biosynthetic labeling and immunoprecipitation of MHC molecules; type: cell-based, human; details: HLA-A2-GFP MelJuSo, 0, 10 or 20 Gy, 6 h, 10 nM rapamycin, 35S-methionine/cystein 1 h
MC38 cells [5] = assay: H2-Kb expression of MC38 cells by flow cytometry; type: cell-based, mouse; details: MC38, 20 Gy, 24 h, 20 nM rapamycin; FITC mAb H-2Kb
In short: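 MC38 murine colon adenocarcinoma cells (H-2b) were γ-irradiated with 20 Gy (137Cs, 0.75 Gy/min) and cultured 24 h with or without 20 nM rapamycin. They were then stained with FITC-labelled anti-H-2Kb mAb and analysed by flow cytometry against an isotype control antibody. Percentage of positive cells and mean fluorescence intensity were reported.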

MC38 cells [6] = assay: 111In release cytotoxicity assay with gp70-specific CTL; type: cell-based, mouse; details: 20 nM rapamycin 24 h, then 18 h with CTL

Row | SMILES | initial increase in intracellular peptides [1] | TAP activity in irradiated cells ([1]; pretreatment before irradiation, 4 Gy, measured 1 h later, n = 9) | GFP expression in response to ionizing radiation (mTOR pathway [2]; MelJuSo-EGFP (CMV promoter), 25 Gy, 24 h, n = 6) | GFP expression in nonirradiated cells (mTOR pathway [2]; MelJuSo-EGFP, no radiation) | MHC class I expression 4 h after irradiation (mTOR pathway [3]; 4 h) | radiation-induced increase in MHC class I expression 24 h after irradiation (mTOR pathway [3]; 24 h) | translation of GFP-tagged and endogenous MHC class I molecules, H chains and MHC class II molecules (mTOR pathway [4]) | radiation-induced up-regulation of MHC class I expression (MC38 cells [5]) | lysis of irradiated MC38 cells by gp70-specific CTL (MC38 cells [6]; 20 Gy, E:T 100:1 to 3.125:1) | CTL recognition of nonirradiated cells (MC38 cells [6]; MC38, no radiation)
1 | C[C@@H]1C[C@@H]([C@H](O)CC2CC(=O)NC(=O)C2)C(=O)[C@@H](C)C1 [cycloheximide] | not inhibited | no effect on TAP activity |  |  |  |  |  |  |  | 
2 | CO[C@H]1C[C@@H]2CC[C@@H](C)[C@@](O)(O2)C(=O)C(=O)N2CCCC[C@H]2C(=O)O[C@H]([C@H](C)C[C@@H]2CC[C@@H](O)[C@H](OC)C2)CC(=O)[C@H](C)/C=C(\C)[C@@H](O)[C@@H](OC)C(=O)[C@H](C)C[C@H](C)/C=C/C=C/C=C/1C [rapamycin] | not inhibited |  | no increase in GFP expression | decreased GFP expression | No effect | markedly reduced | inhibited | can be inhibited | enhanced lysis in a rapamycin-dependent fashion | no effect
